Assay results published in paper PMC3272422 (Molecular cancer therapeutics, 2011).
Like-named read-outs stand apart in the source and are kept apart here.

Experiments:
Recombinant human NQO2 = biological target: T1, Recombinant human NQO2 (Homo sapiens, UniProt P16083); assay: Inhibition of recombinant NQO2 enzymatic activity; assay type: biochemical; settings: for ΔGexp, experimentally determined binding affinity: derived from IC50 by the Cheng-Prusoff equation; for IC50: 200 μM NRH, DCPIP
T1 sequence (P16083 1-231): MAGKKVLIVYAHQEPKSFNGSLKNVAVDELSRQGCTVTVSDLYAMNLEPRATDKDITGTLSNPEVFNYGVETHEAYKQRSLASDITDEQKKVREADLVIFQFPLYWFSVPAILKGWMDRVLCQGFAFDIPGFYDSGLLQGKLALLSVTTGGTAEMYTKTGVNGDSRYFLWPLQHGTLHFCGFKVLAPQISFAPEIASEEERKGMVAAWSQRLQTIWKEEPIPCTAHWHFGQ

MDA-MB-468 cells = assay: Toxicity in MDA-MB-468 cells, MTT assay; assay type: cell-based
K562 cells = assay: 96 hour toxicity, XTT assay; assay type: cell-based; settings: read-out: 96 hour Toxicity in Cells IC50, K562
[1] = tested on: NFκB transcriptional activity in MDA-MB-468 cells; assay: NFκB dual luciferase reporter assay; assay type: cell-based
Method in brief: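 MDA-MB-468 cells (7×10^5 per 6 cm plate, 24 h attachment) were transfected with 1 µg/plate Cignal NFκB reporter (6× NFκB element-driven firefly, CMV-Renilla) using Oligofectamine in opti-MEM for 5 h at 37 °C. They were then re-fed with RPMI/10% FCS and reseeded into 96-well plates. Cells were pretreated for 1 h with 100 µM NRH and/or 20 ng/mL TNFα, then given test compound (DMSO ≤0.5% final) for 18 h. Passive lysis, dual-luciferase read-out.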

BT474 cells = assay: CB1954 toxicity in BT474 cells; assay type: cell-based; settings: Homo sapiens
[2] = tested on: NFκB in Renal Carcinoma cells; settings: cited from earlier work
Recombinant human NQO1 = settings: previously reported; cited from earlier work
[3] = read-out: IC50 + BSA, presence of 2 μM BSA
[4] = read-out: IC50 – BSA, absence of BSA
[5] = read-out: 96 hour Toxicity in Cells IC50, MDA-MB-468, 96 hour exposure
[6] = IC50 + BSA, presence of 2 μM BSA
[7] = Homo sapiens, MDA-MB-468, read-out: 3hr toxicity (IC50) Inhibitor alone

| ΔGexp, experimentally determined binding affinity (Recombinant human NQO2) [kcal/mol] | IC50 (Recombinant human NQO2; [3]) [µM] | IC50 (Recombinant human NQO2; [4]) [µM] | Structure (SMILES) | IC50 (MDA-MB-468 cells; [5]) [µM] | IC50 (K562 cells; 96 hour exposure) [µM] | IC50 (K562 cells; Homo sapiens, K562, 96 h) [µM] | also measured |
| --- | --- | --- | --- | --- | --- | --- | --- |
| -10.07 | 0.2 ± 0.09 | 0.05 ± 0.01 | Cc1c(-c2ccc(C(=N)N)cc2)oc(-c2ccc(C(=N)N)cc2)c1C [NSC305836] | 3.9 ± 2.5 | 5.5 ± 3.6 |  |  |
|  |  |  | Cc1ccc(NC(=O)c2ccc(CN3CCN(C)CC3)cc2)cc1Nc1nccc(-c2cccnc2)n1 [Imatinib, reference compound] |  |  | 0.68 ± 0.51 |  |
|  |  |  | NC(=O)C1=CN([C@@H]2O[C@H](CO)[C@@H](O)[C@H]2O)C=CC1 [NRH, N-ribosyl nicotinamide, reference compound] |  |  |  | toxicity of NRH itself (MDA-MB-468 cells; 1μM to 1mM NRH): no toxicity; NFκB activity (luciferase) ([1]; 100μM NRH, without TNFα): stimulates NFκB activity |
|  |  |  | NC(=O)c1cc(N2CC2)c([N+](=O)[O-])cc1[N+](=O)[O-] [CB1954, 5-(-aziridin-1-yl)-2,4-dinitrobenzamide, reference compound] |  |  |  | IC50 (BT474 cells; BT-474, read-out: IC50 of CB1954, absence of NRH): > 1000 µM; IC50 (BT474 cells; BT-474, read-out: IC50 of CB1954, presence of 100μM NRH): 1000 µM; proliferation of MDA-MB-468 cells (MDA-MB-468 cells; 100μM CB1954 plus 100μM NRH, 3 hours): about 25%; IC50 (MDA-MB-468 cells; Homo sapiens, MDA-MB-468, 3 h, read-out: IC50 of CB1954 alone): > 1000 µM |
| -9.197 |  |  | CCN(CC)CCCC(C)Nc1c2ccc(Cl)cc2nc2ccc(OC)cc12 (stereo not drawn) [NSC14229, Quinacrine] |  |  | 4 ± 3.6 | IC50 (Recombinant human NQO2; [6]): 8.5 ± 1.6 µM; IC50 (Recombinant human NQO2; IC50 – BSA, absence of BSA): 0.2 ± 0.05 µM; basal and induced activity of NFκB [2]: effectively suppressed |
| -10.74 | 3 ± 1.21 | 0.02 ± 0.01 | Cc1c2cnccc2c(C)c2c1c1ccccc1n2CCNCc1ccccc1 [NSC164016] | 0.43 ± 0.24 | 0.7 ± 0.29 |  |  |
|  |  |  | Oc1ccc(/C=C/c2cc(O)cc(O)c2)cc1 [Resveratrol, reference compound] |  |  | 72 ± 5.1 | IC50 (MDA-MB-468 cells; [7]): > 100 µM |
| -9.197 | 4.1 ± 1.05 | 0.2 ± 0.01 | Nc1cc2c(cc1[N+](=O)[O-])[nH]c1c(-c3ccccc3)nccc12 [NSC620318] | 22 ± 9.1 | 35 ± 33 |  |  |
|  |  |  | Nc1c2ccccc2nc2ccccc12 [NSC13000, 9-aminoacridine] |  |  | 1 ± 1.4 | IC50 (MDA-MB-468 cells; [7]): 23 ± 5.1 µM; basal and induced activity of NFκB [2]: effectively suppressed; NFκB transcriptional (luciferase) activity ([1]; 0.1μM NSC13000, cells with or without 100μM NRH): reduces the luciferase activity |
| -8.485 | 9.8 ± 0.92 | 0.66 ± 0.08 | O=C1c2c(c3c4ccccc4[nH]c3c3[nH]c4ccccc4c23)C(=O)N1Cc1ccccc1 [NSC628440] | 4 ± 0.021 | 0.75 ± 0.76 |  | inhibition of NQO1 (Recombinant human NQO1): relatively weak inhibitor |

| Structure (SMILES) | ΔGexp, experimentally determined binding affinity (Recombinant human NQO2) [kcal/mol] | IC50 (Recombinant human NQO2; [3]) [µM] | IC50 (Recombinant human NQO2; [4]) [µM] | IC50 (MDA-MB-468 cells; [5]) [µM] | IC50 (K562 cells; 96 hour exposure) [µM] | IC50 (K562 cells; Homo sapiens, K562, 96 h) [µM] | also measured |
| --- | --- | --- | --- | --- | --- | --- | --- |
| Cc1c2ccncc2c(C)c2c1[nH]c1ccccc12 [NSC71795] | -10.07 | 0.24 ± 0.09 | 0.05 ± 0.01 | 0.27 ± 0.2 | 0.73 ± 0.6 |  |  |
| N=C(N)c1ccc(-c2ccc(-c3ccc(C(=N)N)cc3)o2)cc1 [NSC305831] | -8.513 |  |  |  |  | 27 ± 35 | IC50 (Recombinant human NQO2; [6]): 2.8 ± 0.61 µM; IC50 (MDA-MB-468 cells; [7]): 114 ± 52 µM |
